Assay results published in ChEMBL document CHEMBL4334468, “Exploring Mitochondria-Mediated Intrinsic Apoptosis by New Phytochemical Entities: An Explicit Observation of Cytochrome c Dynamics on Lung and Melanoma Cancer Cells” (J Med Chem, 2019).
pIC50: −log10 of the molar value. Activity calls are given as the source filed them. The calls are words filed in the database; no cut-off is given here.

What was measured:
A-375 [1] = assay: Cytotoxicity in human A375 cells assessed as reduction in cell viability incubated for 24 hrs by MTT assay; format: functional, cell-based; conditions: Homo sapiens, A-375, 24 h; read-out: IC50
How it was run: (§1)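 MTT viability assay on A375 melanoma, A549 lung adenocarcinoma and WI-38 normal lung fibroblast cells after 24 and 48 h treatment. IC50 values are in µM, expressed as mean ± SD.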

A549 [2] = assay: Cytotoxicity in human A549 cells assessed as reduction in cell viability incubated for 24 hrs by MTT assay; format: functional, cell-based; conditions: Homo sapiens, A549, 24 h; read-out: IC50; how it was run: as §1
A-375 [3] = assay: Cytotoxicity in human A375 cells assessed as reduction in cell viability at 0.001 to 100 uM incubated for 24 to 48 hrs by LDH assay; format: functional, cell-based
How it was run: (§2)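 LDH released into the culture medium after plasma membrane damage was quantified and expressed as percentage cytotoxicity.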

A549 [4] = assay: Cytotoxicity in human A549 cells assessed as reduction in cell viability at 0.001 to 100 uM incubated for 24 to 48 hrs by LDH assay; format: functional, cell-based; how it was run: as §2
A-375 [5] = assay: Cytotoxicity in human A375 cells assessed as reduction in cell proliferation at 0.001 to 100 uM incubated for 24 to 48 hrs by BrdU incorporation assay; format: functional, cell-based
How it was run: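 BrdU incorporation assay read colorimetrically. Absorbance of the developed colour is proportional to the BrdU incorporated into cells, taken as a measure of proliferation.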

[6] = Antioxidant activity at 1 to 1000 ug/ml incubated for 90 mins by FRAP assay; format: functional
A549 [7] = assay: Induction of intracellular ROS generation in human A549 cells at 1 uM by DCFDA dye based fluorescence assay relative to control; format: functional
How it was run: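 Intracellular ROS in A549 cells was measured with the DCFDA probe over 1-100 µM, with paclitaxel as positive control. Readout is fold change in fluorescence intensity relative to untreated control.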

A549 [8] = assay: Induction of morphological changes in human A549 cells at 20 uM by phase contrast microscopy; format: functional, cell-based
A-375 [9] = assay: Induction of morphological changes in human A375 cells at 20 uM by phase contrast microscopy; format: functional, cell-based
A549 [10] = assay: Suppression of cell number in human A549 cells at 20 uM by phase contrast microscopy; format: functional, cell-based
A-375 [11] = assay: Suppression of cell number in human A375 cells at 20 uM by phase contrast microscopy; format: functional, cell-based
A549 [12] = assay: Induction of apoptosis in human A549 cells at 1 uM by acridine orange-ethidium bromide assay; format: functional, cell-based
How it was run: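 Cells were treated at 1 µM and then stained with acridine orange-ethidium bromide. Apoptosis was scored by fluorescence microscopy as a colour shift from green to yellow/red.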

A-375 [13] = assay: Induction of apoptosis in human A375 cells assessed as induction of nuclear changes with DNA fragmentation at 1 uM by Hoechst 33342 nuclear staining based assay; format: functional, cell-based
How it was run: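 Hoechst 33342 nuclear staining of treated A549 or A375 cells. Nuclear condensation and fragmentation were examined by fluorescence microscopy against untreated control.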

A549 [14] = assay: Induction of apoptosis in human A549 cells assessed as late apoptotic cells level at 1 uM incubated for 24 hrs by FITC-Annexin V staining based assay (reference value: 0.02%); format: functional
A549 [15] = assay: Induction of apoptosis in human A549 cells assessed as necrosis cells level at 1 uM incubated for 24 hrs by FITC-Annexin V staining based assay (reference value: 0.3%); format: functional
A-375 [16] = assay: Antimetastatic activity in human A375 assessed as inhibition of cell migration rate at 1 nM incubated up to 24 hrs by scratch wound healing assay; format: functional, cell-based
How it was run: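 Scratch wound healing assay. The cell-free zone was followed over time up to 24 h, with untreated control wells as reference. Closure was quantified as migration rate.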

A-375 [17] = assay: Inhibition of colony formation in human A375 cells at 1 nM by crystal violet staining based assay; format: functional, cell-based
A549 [18] = assay: Induction of cell cycle arrest in human A549 cells assessed as accumulation at S phase at 10 nM by propodium iodide staining based flow cytometric analysis (reference value: 25%); format: functional
How it was run: (§3)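 DNA was stained with propidium iodide and analysed by flow cytometry. Histograms give the fraction of cells in G0/G1, S and G2/M phases.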

A-375 [19] = assay: Induction of cell cycle arrest in human A375 cells assessed as accumulation at S phase at 10 nM by propodium iodide staining based flow cytometric analysis; format: functional; how it was run: as §3
A-375 [20] = assay: Induction of cell cycle arrest in human A375 cells assessed as accumulation at G2/M phase at 10 nM by propodium iodide staining based flow cytometric analysis; format: functional; how it was run: as §3
A-375 [21] = assay: Induction of mitochondrial membrane potential changes in human A375 cells at 1 uM by JC1 staining based fluorimetry; format: functional, cell-based
How it was run: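 Mitochondrial membrane potential was assessed with the ratiometric dye JC1. Depolarization appears as lower red and higher green fluorescence, and the red/green intensity ratio was quantified.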

A-375 [22] = assay: Inhibition of mitochondrial membrane potential in human A375 cells at 1 uM by TMRE staining based assay; format: functional, cell-based
A549 [23] = assay: Induction of apoptosis in human A549 cells assessed as increase in caspase-3 levels at 1 uM incubated for 12 hrs by spectrofluorometry; format: functional, cell-based
A-375 [24] = assay: Induction of apoptosis in human A375 cells assessed as increase in caspase-9 levels at 1 uM incubated for 12 hrs by spectrofluorometry; format: functional, cell-based
A549 [25] = assay: Induction of apoptosis in human A549 cells assessed as increase in caspase-8 levels at 1 uM incubated for 12 hrs by spectrofluorometry; format: functional, cell-based
A-375 [26] = assay: Induction of apoptosis in human A375 cells assessed as increase in caspase-2 levels at 1 uM incubated for 12 hrs by spectrofluorometry; format: functional, cell-based
A549 [27] = assay: Induction of apoptosis in human A549 cells assessed as cytochrome-c release after 6 to 8 hrs by Raman spectral imaging analysis; format: functional, cell-based
A-375 [28] = assay: Induction of DNA damage in human A375 cells after 4 hrs by Raman spectral imaging analysis; format: functional, cell-based
A-375 [29] = assay: Induction of DNA damage in human A375 cells by SERS spectral analysis; format: functional, cell-based
A549 [30] = assay: Induction of DNA fragmentation in human A549 cells after 4 hrs by agarose gel electrophoresis; format: functional, cell-based
A-375 [31] = assay: Induction of DNA fragmentation in human A375 cells after 4 hrs by agarose gel electrophoresis; format: functional, cell-based
A549 [32] = assay: Induction of DNA fragmentation in human A549 cells after 3 hrs by chemometec-DNA fragmentation assay relative to control; format: functional
A-375 [33] = assay: Induction of GSH depletion in human A375 cells by fluorimetry; format: functional, cell-based
A549 [34] = assay: Induction of apoptosis in human A549 cells assessed as cytochrome-c release after 4 to 12 hrs by spectrophotometry; format: functional, cell-based
A549 [35] = assay: Induction of apoptosis related protein expression in human A549 cells assessed as increase in p21 expression at 20 uM incubated for 12 hrs by apoptosis antibody array; format: functional, cell-based
A549 [36] = assay: Induction of apoptosis related protein expression in human A549 cells assessed as increase in Bim expression at 20 uM incubated for 12 hrs by apoptosis antibody array; format: functional, cell-based
A549 [37] = assay: Induction of apoptosis related protein expression in human A549 cells assessed as increase in Bad expression at 20 uM incubated for 12 hrs by apoptosis antibody array; format: functional, cell-based
A549 [38] = assay: Induction of apoptosis related protein expression in human A549 cells assessed as increase in Cyt-c expression at 20 uM incubated for 12 hrs by apoptosis antibody array; format: functional, cell-based

COc1cc(C2Oc3cc(-c4cc(=O)c5c(O)cc(O)cc5o4)ccc3OC2/C=C2\C(=O)ON=C2c2ccc(Cl)cc2)ccc1O (stereo not drawn)
pIC50 (A-375 [1]): 5.92 | pIC50 (A549 [2]): 5.70 | Activity (A-375 [3]): Active | Activity (A549 [4]): Active | Activity (A-375 [5]): Active | Activity [6]: inactive | fold change (FC) (A549 [7]): >3 | Activity (A549 [8]): Active | Activity (A-375 [9]): Active | Activity (A549 [10]): Active | Activity (A-375 [11]): Active | Activity (A549 [12]): Active | Activity (A-375 [13]): Active | Activity (A549 [14]): 38% | Activity (A549 [15]): 13% | Activity (A-375 [16]): Active | inhibition (A-375 [17]): Active | Activity (A549 [18]): 40% | Activity (A-375 [19]): Active | Activity (A-375 [20]): Active | Activity (A-375 [21]): Active | inhibition (A-375 [22]): Active | Activity (A549 [23]): Active | Activity (A-375 [24]): Active | Activity (A549 [25]): inactive | Activity (A-375 [26]): Active | Activity (A549 [27]): Active | Activity (A-375 [28]): Active | Activity (A-375 [29]): Active | Activity (A549 [30]): Active | Activity (A-375 [31]): Active | Activity (A549 [32]): 14.5% | Activity (A-375 [33]): Active | Activity (A549 [34]): Active | Activity (A549 [35]): Active | Activity (A549 [36]): Active | Activity (A549 [37]): Active | Activity (A549 [38]): inactive
